Assay outcomes deposited in PubChem by Sanford-Burnham Center for Chemical Genomics.
APJ ag = APJ receptor agonism. P35414. AID 2520. hit rate 0.11% among 330,000. CHO-K1 APJ PathHunter beta-arrestin, luminescence; 0% DMSO wells, 100% apelin. activation, % at 20 µM;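 active = activation more than six SD over the plate average, tested at 20 µM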;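 note: 0% = DMSO alone and 100% = apelin-13 at 10 nM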
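Incubation: overnight seeding, 90 min compound at 25 °C, 1 h detection; test system: PathHunter CHO-K1 APJ (AGTRL-1) beta-arrestin reporter cells; amount: 1000 cells/well; doses: one dose, 20 µM compound, 1% DMSO; measured by: beta-gal luminescence; measure: agonist-driven arrestin binding to APJ; benchmarks: negative DMSO alone, positive Apelin-13 at 10 nM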
APJ antag = APJ receptor antagonism; inhibition, % at 20 µM; hit rate 0.32% among 330,000; CHO-K1 APJ beta-arrestin complementation, luminescence; AID 2521; P35414;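 active = inhibition above about 40% at 20 µM, limit read from the data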;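 note: cells challenged with 10 nM apelin-13 agonist together with compound; plate controls were apelin-13 plus DMSO wells for no effect and DMSO wells lacking apelin-13 for full effect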
CXCR6 inh = blocks human CXCR6 beta-arrestin recruitment. hit rate 0.36% among 360,000. AID 602244. CHO-K1 PathHunter CXCR6 beta-arrestin, luminescence. inhibition, % at 20 µM. O00574; in the data active = inhibition above about 34%, passing the limit was not always enough;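 note: antagonist mode with CXCL16 agonist at 10 nM final; 0% = 10 nM CXCL16 with DMSO and 100% = unstimulated wells without agonist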
Target sequence (O00574 whole entry, looked up): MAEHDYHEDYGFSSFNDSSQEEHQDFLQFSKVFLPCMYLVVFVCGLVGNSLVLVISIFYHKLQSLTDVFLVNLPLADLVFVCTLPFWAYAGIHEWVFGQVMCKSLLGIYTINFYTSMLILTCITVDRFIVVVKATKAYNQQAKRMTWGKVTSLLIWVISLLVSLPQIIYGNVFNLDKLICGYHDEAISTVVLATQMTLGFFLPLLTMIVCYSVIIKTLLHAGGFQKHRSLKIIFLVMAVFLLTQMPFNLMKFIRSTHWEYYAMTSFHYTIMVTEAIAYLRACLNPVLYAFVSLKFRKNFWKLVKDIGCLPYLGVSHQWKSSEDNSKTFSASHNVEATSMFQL
EBI2 antag = EBI2 (human) antagonism. inhibition, % at 5 µM. EBI2 beta-arrestin recruitment, luminescence, 7a,25-OHC stimulated. hit rate 0.81% among 360,000; in the data active = inhibition above about 38%;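 note: enzyme fragment complementation signal reports receptor beta-arrestin coupling in cells; 0% = agonist plus DMSO wells and 100% = wells without agonist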
CCR6 antagonist = CCR6 (human) receptor antagonism; P51684; CHO-K1 CCR6 PathHunter beta-arrestin, luminescence, CCL20-stimulated; inhibition, % at 20 µM; hit rate 0.49% among 340,000; AID 493098;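 active = compounds whose inhibition of the agonist-driven luminescence signal at 20 µM reaches about 50%, limit read from the data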;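 note: cells stimulated with CCL20 at 14 nM final; plate controls were DMSO with CCL20 for no effect and DMSO without agonist for full effect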
APJ antag confirm = confirmation of human APJ apelin receptor antagonists; hit rate 66% among 950; APJ beta-arrestin recruitment, luminescence, antagonist mode; AID 2766; inhibition, % at 20 µM; shares compounds with APJ antag; in the data active = inhibition above about 50%
Numbers without * were called inactive; · = not tested or not shown. Compounds with a hit are over-represented: about 1.5% of the library has one in this group of screens.

SMILES	APJ ag	APJ antag	CXCR6 inh	EBI2 antag	CCR6 antagonist	APJ antag confirm
Cc1ccc(C(=O)NCC(=O)OCC(=O)c2ccc(C)c([N+](=O)[O-])c2)cc1	-4	55*	17	5	40	60*
CC(=O)Oc1ccc(/C=C2/SC(=S)N(Cc3ccccc3)C2=O)cc1	-7	47*	28	14	50*	72*
Cc1ccc(N=C2C(=O)Nc3ccc(Br)cc32)cc1	-16	68*	36	17	54*	156*
Cc1n[nH]c(C)c1CCNC(=O)C1CCC(=O)N(Cc2ccccc2F)C1 (centres undefined)	-7	-5	6	1	10	·
O=C(O)C(=Cc1ccccc1[N+](=O)[O-])c1ccc2c(c1)OCO2	·	·	0	2	·	·
O=[N+]([O-])c1ccc(N2CCN(S(=O)(=O)c3ccccc3)CC2)c2cccnc12	-5	46*	31	16	52*	65*
COc1ccc(-c2csc(NC(=S)NC(=O)c3ccco3)n2)cc1Br	-1	10	12	5	15	·
CC(C)CC1Nc2ncnc(N3CCN(c4ccccc4)CC3)c2N(Cc2ccc(Cl)cc2)C1=O (centres undefined)	-8	-36	14	11	7	·
COc1cccc(NC(=O)c2nc(S(C)(=O)=O)ncc2Cl)c1	-4	36	37	2	44	·
Brc1ccc(N=Nc2ccc3ccccc3n2)cc1	-13	49*	16	43	31	54*
CC(CNC(=O)c1ccc(C#N)cc1)NC(=O)c1ccc(C#N)cc1 (centres undefined)	·	·	0	-3	-2	·
CCN1/C(=C/C=C/c2sc3ccccc3[n+]2CC)Sc2ccccc21	6	49*	19	2	38	121*
O=C(C[n+]1ccc(-c2cc(C(=O)Nc3cccc(C(F)(F)F)c3)c3ccccc3n2)cc1)c1cccc([N+](=O)[O-])c1	-5	52*	27	-9	38	63*
O=C(CSc1nc2c([nH]c3ccccc32)c(=O)n1-c1ccccc1)NCC1CCCO1 (centres undefined)	-21	64*	53*	33	73*	83*
O=C(NC(O)C(=O)c1cccs1)c1cccnc1 (centres undefined)	-7	50*	7	10	25	31
COc1ccc(C(CC(=O)O)c2cc(OC)c(OC)c(OC)c2)cc1OC (centres undefined)	·	·	-1	4	10	·
O=C1NN(c2ccccc2)C(=O)/C1=C\c1ccc(-c2cc([N+](=O)[O-])ccc2O)o1	-11	46*	43*	17	62*	93*
COc1ccccc1Oc1cc(-n2nc(C)cc2C)ncn1	-1	54*	0	3	-3	9
O=C(CNC(=O)c1ccc(Br)o1)OCC(=O)c1cccc([N+](=O)[O-])c1	-10	62*	33	19	83*	62*
CC1(C(=O)NS(=O)(=O)C2CC2)CCN(C(=O)c2ccc(F)cc2Cl)C1 (centres undefined)	·	·	6	-12	·	·
CC(=O)C1=C(c2ccccc2)N(C(C)=O)n2c(C)nnc2S1	-18	105*	31	35	100*	152*
CCOc1cc(/C=C2/C(=O)ON=C2C)cc(Br)c1O	-6	41*	16	3	57*	56*
CCOC(=O)C1=C2NC(=O)c3ccccc3N2C(=O)C1	-2	53*	16	10	69*	134*
O=C(CCNc1ccc(F)cc1)c1cc2ccccc2o1	-1	-17	-1	2	5	·
CN(c1ccccc1)c1nc(N2CCCC2)nc(-n2ccnc2)n1	-1	22	9	32	22	·
SMILES	APJ ag	APJ antag	CXCR6 inh	EBI2 antag	CCR6 antagonist	APJ antag confirm
O=C(CCC(=O)OCC(=O)c1ccc(Br)cc1)NC1CCCCC1	-7	17	0	-2	12	·
O=C1S/C(=C\c2ccc(O)c([N+](=O)[O-])c2)C(=O)N1c1ccccc1Cl	-4	33	38	4	30	·
COc1ccc(S(=O)(=O)N2CCOC23CCN(S(C)(=O)=O)CC3)cc1	0	-2	-3	2	-1	·
CCOC(=O)c1c(NC(=O)CN2C(=O)NC3(CCCC3)C2=O)sc(C)c1CC	-2	8	10	1	22	·
CCc1ccc2c(c1)/C(=N/N(C)C(=S)NC)C(=O)N2	-2	16	0	0	8	·
CCC(=O)Nc1ccc(S(=O)(=O)N2CCCCC2)cc1OC	-4	41*	11	1	-10	-34
CC(C)CCN(C(=O)C1CCCC1)c1c(N)n(Cc2ccccc2)c(=O)[nH]c1=O	-1	-1	5	-8	10	·
CN1C(=O)/C(=C2/C=Cc3ccccc3N2CCCS(=O)(=O)O)SC1=S	-9	47*	38	0	58*	96*
CN1CCN(C(=O)c2ccc(Cl)cc2)CC1	0	-6	4	-1	4	·
CCN(CC)CCN(C(=O)c1ccc(C(=O)c2ccccc2)cc1)c1nc2ccc(OC)cc2s1	-7	51*	12	-3	8	41
COc1cccc(N2CC(C)Cn3c2nc2c3c(=O)[nH]c(=O)n2C)c1 (centres undefined)	-6	46*	44*	17	41	79*
CCN(CC(=O)Nc1ccccc1C(F)(F)F)C(=O)CCOc1ccc(C)cc1	10	-3	-3	-3	2	·
Cc1ccc(N=Nc2ccc(O)c3ncccc23)cc1C	-13	53*	40*	14	55*	68*
COc1ccccc1NC(=O)/C(C#N)=C/c1c(C)nn(-c2ccc(F)cc2)c1Cl	4	-9	-1	43	-2	·
CC1=C(c2ccc(F)cc2)[N+](=O)C(C)(C)N1[O-]	5	-111	-8	-10	-7	·
Cc1c(C(=O)N2CCN(c3ncccn3)CC2)oc2ccc(F)cc12	0	3	-7	38	4	·
CCCCN(C=O)c1c(CC)nc2ccc(C(=O)N3CCN(C(C)=O)CC3)cn12	·	·	-8	0	·	·
NC(=O)CSc1nnc(-c2ccc(O)cc2)n1Cc1ccco1	5	0	-3	-9	-1	·
O=C(COC(=O)/C=C/c1ccc(Cl)cc1Cl)NCC1CCCO1 (centres undefined)	-3	-4	-9	-6	5	·
Cc1ccc(NC(=O)c2cc(-c3cc(Cl)ccc3C)n[nH]2)cc1NS(C)(=O)=O	·	·	-14	24	·	·
O=C1CC2(CCN(C(=O)c3ccc(F)c(F)c3)CC2)Oc2ccccc21	8	4	4	14	7	·
CS(=O)(=O)Nc1ccc(S(=O)(=O)NC2CCCCC2)cc1	-3	46*	-7	-4	4	28
CC(C(=O)OCC(=O)c1cccc([N+](=O)[O-])c1)N1C(=O)C2C3C=CC(C3)C2C1=O (centres undefined)	-12	48*	17	5	51*	62*
O=C1C2C3C=CC(C3)C2C(=O)N1/N=C/c1cc(Br)cc([N+](=O)[O-])c1O (centres undefined)	-5	42*	37	11	54*	52*
Cc1cc(Cl)ccc1OCCCC(=O)N1CCCCC1	-5	9	6	25	3	·
